Data: ChEMBL document CHEMBL1772948, “Chemistry and biology of macrolide antiparasitic agents” (J Med Chem, 2011)
Values after ≈ are worked out from the molar mass of the structure shown. Values belong to the molecule of their own block, whether it stands above or below them. Active and inactive are the calls of the source. The calls are words filed in the database; no cut-off is given here.

Columns and labels:
[1] = test system: Toxoplasma gondii; assay: Antiparasitic activity against Toxoplasma gondii 2F-1 expressing yellow fluorescent protein infected in HFF after 4 days; type: functional, organism-based; details: 2F-1, 96 h
[2] = test system: Bacillus subtilis; assay: Antibacterial activity against Bacillus subtilis; type: functional
[3] = test system: HFF; assay: Cytotoxicity against HFF after 48 hrs by MTS assay; type: cell-based; details: human
Procedure, shortened: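 Low-passage HFF seeded in 96-well plates and incubated 24h at 37 °C, then exposed to varying macrolide concentrations for 2 days; medium replaced with fresh medium plus MTS, 4h at 37 °C, absorbance 490 nm; CC50 = dose reducing viability by 50%.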

[4] = test system: Toxoplasma gondii; assay: Antiparasitic activity against yellow fluorescent protein expressing Toxoplasma gondii 2F-1 infected in HFF treated immediately after infection measured after 48 hrs; type: functional, organism-based; details: 2F-1, 48 h
[5] = test system: Toxoplasma gondii; assay: Antiparasitic activity against yellow fluorescent protein expressing Toxoplasma gondii 2F-1 treated immediately after infection for 48 hrs followed by reinoculated into fresh HFF monolayers measured after 48 hrs; type: functional, organism-based; details: 2F-1, 48 h
Procedure, shortened: (§1)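 Two-cycle protocol in HFF at 37 °C, 5% CO2, DMEM with 10% FBS. "0h": compound added with parasites, 48 h. "6h": parasites pre-incubated 6 h, uninvaded parasites removed, fresh medium with compound added, 42 h. Released tachyzoites were then harvested, purified and inoculated into fresh HFF without compound for the 2nd cycle. At least triplicate.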

[6] = test system: Toxoplasma gondii; assay: Antiparasitic activity against yellow fluorescent protein expressing Toxoplasma gondii 2F-1 infected in HFF treated 6 hrs after infection measured after 48 hrs; type: functional, organism-based
[7] = test system: Toxoplasma gondii; assay: Antiparasitic activity against yellow fluorescent protein expressing Toxoplasma gondii 2F-1 treated 6 hrs after infection for 42 hrs followed by reinoculated into fresh HFF monolayers measured after 48 hrs; type: functional, organism-based; procedure, shortened: as §1
[8] = test system: Toxoplasma gondii; assay: Antiparasitic activity against green fluorescent protein expressing hwgprt deficient Toxoplasma gondii RH infected in HFF at 5 to 50 uM treated immediately after infection measured after 48 hrs; type: functional, organism-based
Procedure, shortened: (§2)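 GFP-expressing RHΔhxgprt tachyzoites were grown on HFF on glass coverslips in 12-well plates (2×10^4/well). Compound was added either with the parasites ("0h", 48 h) or after a 6 h pre-infection and medium change ("6h", 42 h). Parasites per vacuole were counted by fluorescence microscopy in at least 50 random vacuoles per well. Three independent experiments.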

[9] = test system: Toxoplasma gondii; assay: Antiparasitic activity against green fluorescent protein expressing hwgprt deficient Toxoplasma gondii RH infected in HFF at 5 to 50 uM treated immediately after infection measured after 48 hrs followed by reinoculated into fresh HFF monolayers measured after 48 hrs; type: functional, organism-based
[10] = test system: Toxoplasma gondii; assay: Antiparasitic activity against green fluorescent protein expressing […] deficient Toxoplasma gondii RH infected in HFF at 5 to 50 uM treated 6 hrs after infection measured after 48 hrs; type: functional, organism-based; procedure, shortened: as §2
[11] = test system: Toxoplasma gondii; assay: Antiparasitic activity against green fluorescent protein expressing […] deficient Toxoplasma gondii RH infected in HFF at 5 to 50 uM treated 6 hrs after infection measured after 48 hrs followed by reinoculated into fresh HFF monolayers measured after 48 hrs; type: functional, organism-based; procedure, shortened: as §2
[12] = test system: Toxoplasma gondii; assay: Antiparasitic activity against green fluorescent protein expressing hwgprt deficient Toxoplasma gondii RH infected in HFF assessed as reduction of ycf24/UPRT genes copy number ratio at 10 uM […] followed by reinoculated into fresh HFF monolayers measured after 48 hrs by RT-PCR analysis; type: functional
[13] = test system: Toxoplasma gondii; assay: Antiparasitic activity against clindamycin-resistant Toxoplasma gondii 4 infected in HFF assessed as reduction of ycf24/UPRT genes copy number ratio at 10 uM treated for 48 hrs after 6 hrs infection followed by reinoculated into fresh HFF monolayers measured after 48 hrs by RT-PCR analysis; type: functional
Procedure, shortened: (§3)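 Tachyzoites were seeded on confluent HFF monolayers in 6-well plates at 2×10^5 per well, in DMEM with 10% FBS and 1% PS at 37 °C, 5% CO2. After 6 h pre-infection, the medium was replaced with medium containing compound for 42 h. Released parasites were reinoculated into fresh HFF without drug for 48 h, collected by centrifugation, and measured by qPCR as the ratio of plastid ycf24 to nuclear UPRT copies. At least triplicate.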

[14] = test system: Toxoplasma gondii; assay: (§4) Antiparasitic activity against green fluorescent protein expressing hwgprt deficient Toxoplasma gondii RH infected in HFF assessed as reduction of ycf24/UPRT genes copy number ratio at 1 uM treated for 48 hrs after 6 hrs infection followed by reinoculated into fresh HFF monolayers measured after 48 hrs by RT-PCR analysis; type: functional
[15] = test system: Toxoplasma gondii; assay: Antiparasitic activity against clindamycin-resistant Toxoplasma gondii 4 infected in HFF assessed as reduction of ycf24/UPRT genes copy number ratio at 1 uM treated for 48 hrs after 6 hrs infection followed by reinoculated into fresh HFF monolayers measured after 48 hrs by RT-PCR analysis; type: functional
[16] = test system: Toxoplasma gondii; assay: as §4, with “0.1” for “1”; type: functional; procedure, shortened: as §3
[17] = test system: Toxoplasma gondii; assay: Antiparasitic activity against clindamycin-resistant Toxoplasma gondii 4 infected in HFF assessed as reduction of ycf24/UPRT genes copy number ratio at 0.1 uM treated for 48 hrs after 6 hrs infection followed by reinoculated into fresh HFF monolayers measured after 48 hrs by RT-PCR analysis; type: functional; procedure, shortened: as §3
[18] = test system: Toxoplasma gondii; assay: Antiparasitic activity against green fluorescent protein expressing […] deficient Toxoplasma gondii RH infected in HFF assessed as parasite doubling time at 5 to 50 uM treated immediately after infection measured after 48 hrs; type: functional
Procedure, shortened: (§5)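 HFF were grown on glass coverslips in 12-well plates and infected with 2×10^4 GFP tachyzoites per well. Compound was added with the inoculum; the first cycle ran 48 h, and the second cycle ran in fresh HFF without drug. Parasites per vacuole were counted by fluorescence microscopy, at least 50 random vacuoles per well, to derive doubling time. Three independent experiments.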

[19] = test system: Toxoplasma gondii; assay: Antiparasitic activity against green fluorescent protein expressing […] deficient Toxoplasma gondii RH assessed as parasite doubling time at 5 to 50 uM treated immediately after infection for 48 hrs followed by reinoculated into fresh HFF monolayers measured after 48 hrs; type: functional; procedure, shortened: as §5
[20] = test system: Toxoplasma gondii; assay: Antiparasitic activity against green fluorescent protein expressing […] deficient Toxoplasma gondii RH infected in HFF assessed as decrease in density of parasitophorous vacuoles at 10 uM treated immediately after infection measured after 24 hrs by microscopic analysis; type: functional, organism-based
Procedure, shortened: (§6)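 GFP T. gondii RHΔhxgprt in HFF, compound (10 μM) added either with the inoculum ("0h") or after 6 h pre-infection and washing ("6h"); vacuoles per microscope field scored at 24 h, at least 20 random fields from each of three experiments.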

[21] = test system: Toxoplasma gondii; assay: Antiparasitic activity against green fluorescent protein expressing […] deficient Toxoplasma gondii RH infected in HFF assessed as decrease in density of parasitophorous vacuoles at 10 uM treated 6 hrs after infection measured after 24 hrs by microscopic analysis; type: functional, organism-based; procedure, shortened: as §6
[22] = test system: Toxoplasma gondii; assay: Antiparasitic activity against clindamycin-resistant Toxoplasma gondii 4 infected in HFF assessed as reduction of ycf24/UPRT genes copy number ratio at 10 uM treated for 48 hrs immediately after infection followed by reinoculated into fresh HFF monolayers measured after 48 hrs by RT-PCR analysis; type: functional
Procedure, shortened: (§7)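 Tachyzoites were seeded on confluent HFF in 6-well plates at 2×10^5 per well, in DMEM with 10% FBS and 1% PS at 37 °C, 5% CO2. Compound was added together with the parasite inoculum, and cultures ran 48 h. Harvested tachyzoites were reinoculated into fresh HFF without drug for a second cycle. Parasites were pelleted by centrifugation and the plastid ycf24 to nuclear UPRT copy ratio was read by qPCR (40 cycles, 94 °C 3 s / 60 °C 30 s). At least triplicate.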

[23] = test system: Toxoplasma gondii; assay: (§8) Antiparasitic activity against green fluorescent protein expressing […] deficient Toxoplasma gondii RH infected in HFF assessed as reduction of ycf24/UPRT genes copy number ratio at 1 uM treated for 48 hrs immediately after infection followed by reinoculated into fresh HFF monolayers measured after 48 hrs by RT-PCR analysis; type: functional
Procedure, shortened: as §7, with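 “CO2.” for “CO2. Compound was added together with the parasite inoculum, and cultures ran 48 h.”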

[24] = test system: Toxoplasma gondii; assay: Antiparasitic activity against clindamycin-resistant Toxoplasma gondii 4 infected in HFF assessed as reduction of ycf24/UPRT genes copy number ratio at 1 uM treated for 48 hrs immediately after infection followed by reinoculated into fresh HFF monolayers measured after 48 hrs by RT-PCR analysis; type: functional
Procedure, shortened: as §7, with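 “CO2.” for “CO2. Compound was added together with the parasite inoculum, and cultures ran 48 h.”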

[25] = test system: Toxoplasma gondii; assay: as §8, with “0.1” for “1”; type: functional; procedure, shortened: as §7
[26] = test system: Toxoplasma gondii; assay: Antiparasitic activity against clindamycin-resistant Toxoplasma gondii 4 infected in HFF assessed as reduction of ycf24/UPRT genes copy number ratio at 0.1 uM treated for 48 hrs immediately after infection followed by reinoculated into fresh HFF monolayers measured after 48 hrs by RT-PCR analysis; type: functional; procedure, shortened: as §7
[27] = test system: Toxoplasma gondii; assay: Antiparasitic activity against green fluorescent protein expressing hwgprt deficient Toxoplasma gondii RH infected in HFF assessed as reduction of ycf24/UPRT genes copy number ratio at 10 uM treated for 42 hrs starting 6 hrs after infection followed by reinoculated into fresh HFF monolayers measured after 48 hrs by RT-PCR analysis
[28] = test system: Toxoplasma gondii; assay: as §4, with “5” for “1”; type: functional, organism-based
Procedure, shortened: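 HFF monolayers infected with RHΔhxgprt (or Clin^R-4) in 6-well plates; after 6 h medium changed and compound present 42 h; at 48 h parasites reinoculated into fresh HFF for 48 h without compound; parasites pelleted at 2,000 rpm 10 min; qPCR (94 °C 20 s, then 40 cycles 94 °C 3 s/60 °C 30 s) plastid ycf24 vs nuclear UPRT copy ratio.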

[29] = test system: Toxoplasma gondii; assay: Antiparasitic activity against clindamycin-resistant Toxoplasma gondii 4 infected in HFF assessed as reduction of ycf24/UPRT genes copy number ratio at 5 uM treated for 48 hrs after 6 hrs infection followed by reinoculated into fresh HFF monolayers measured after 48 hrs by RT-PCR analysis; type: functional, organism-based
[30] = test system: Toxoplasma gondii; assay: as §8, with “5” for “1”; type: functional, organism-based; procedure, shortened: as §7
[31] = test system: Toxoplasma gondii; assay: Antiparasitic activity against clindamycin-resistant Toxoplasma gondii 4 infected in HFF assessed as reduction of ycf24/UPRT genes copy number ratio at 5 uM treated for 48 hrs immediately after infection followed by reinoculated into fresh HFF monolayers measured after 48 hrs by RT-PCR analysis; type: functional, organism-based; procedure, shortened: as §7

Molecule: CC[C@H]1OC(=O)[C@H](C)[C@@H](O[C@H]2C[C@@](C)(OC)[C@@H](O)[C@H](C)O2)[C@H](C)[C@@H](O[C@@H]2O[C@H](C)C[C@H](N(C)C)[C@H]2O)[C@](C)(O)C[C@@H](C)CN(C)[C@H](C)[C@@H](O)[C@]1(C)O [AZITHROMYCIN]
- IC50 [1]: 20 µM
- MIC [2]: 0.15 µM (≈ 0.112 µg/mL)
- CC50 [3]: 174 µM
- IC50 [4]: 29 µM
- IC50 [5]: 0.6 µM
- IC50 [6]: 44 µM
- IC50 [7]: 0.6 µM
- Activity [8]: Active
- Activity [9]: Active
- Activity [10]: Active
- Activity [11]: Active
- Ratio [12]: 3
- Ratio [13]: 4
- Ratio [14]: 3
- Ratio [15]: 3
- Ratio [16]: 15
- Ratio [17]: 13
- Time [18]: 9.5 h
- Time [19]: >16 h
- Activity [20]: inactive
- Activity [21]: inactive
- Ratio [22]: 10
- Ratio [23]: 7
- Ratio [24]: 8
- Ratio [25]: 7
- Ratio [26]: 18
- Ratio [27]: 10

Molecule: SPIRAMYCIN
- Ratio [28]: 5
- Ratio [29]: 3
- Ratio [30]: 8
- Ratio [31]: 8

Molecule: CC[C@H]1OC(=O)[C@H](C)[C@@H](O[C@H]2C[C@@](C)(OC)[C@@H](O)[C@H](C)O2)[C@H](C)[C@@H](O[C@@H]2O[C@H](C)C[C@H](N(C)C)[C@H]2O)[C@](C)(O)C[C@@H](C)CN(CC2CCCCC2)[C@H](C)[C@@H](O)[C@]1(C)O
- MIC [2]: 0.3 µM (≈ 0.249 µg/mL)
- CC50 [3]: 36 µM
- IC50 [4]: 7 µM
- IC50 [5]: 0.6 µM
- IC50 [6]: 12 µM
- IC50 [7]: 0.6 µM
- Activity [20]: Active

Molecule: CCc1nc(N)nc(N)c1-c1ccc(Cl)cc1 [PYRIMETHAMINE]
- Ratio [14]: 22
- Ratio [15]: 23
- Ratio [23]: 29
- Ratio [24]: 27

Now from value to molecule, other results behind:

- MIC [2]: 0.3 µM (≈ 0.253 µg/mL)
Molecule: CC[C@H]1OC(=O)[C@H](C)[C@@H](O[C@H]2C[C@@](C)(OC)[C@@H](O)[C@H](C)O2)[C@H](C)[C@@H](O[C@@H]2O[C@H](C)C[C@H](N(C)C)[C@H]2O)[C@](C)(O)C[C@@H](C)CN(Cc2ccc(F)cc2)[C@H](C)[C@@H](O)[C@]1(C)O
- CC50 [3]: 31 µM
- IC50 [4]: 6 µM
- IC50 [5]: 0.5 µM
- IC50 [6]: 9 µM
- IC50 [7]: 0.7 µM
- Activity [20]: Active

- MIC [2]: 0.3 µM (≈ 0.252 µg/mL)
Molecule: CC[C@H]1OC(=O)[C@H](C)[C@@H](O[C@H]2C[C@@](C)(OC)[C@@H](O)[C@H](C)O2)[C@H](C)[C@@H](O[C@@H]2O[C@H](C)C[C@H](N(C)C)[C@H]2O)[C@](C)(O)C[C@@H](C)CN(Cc2ccc(C)cc2)[C@H](C)[C@@H](O)[C@]1(C)O
- CC50 [3]: 38 µM
- IC50 [4]: 5 µM
- IC50 [5]: 0.6 µM
- IC50 [6]: 9 µM
- IC50 [7]: 0.7 µM
- Activity [20]: Active
